pEC50: −log10 of the molar value. Blank lines part the entries; values can stand above or below the molecule they belong to. Activity calls are given as the source filed them. The rule behind the calls is not given here.
Tests used:
[1] = target: Metabotropic glutamate receptor 4 (Rattus norvegicus) (UniProt P31423); assay: Positive allosteric modulation of rat mGlu4 receptor expressed in HEK293 cells co-expressing Gi/Gq assessed as increase in glutamate-induced calcium flux preincubated for 10 mins followed by glutamate addition measured for 3 mins by Fluo4-AM dye based fluorescence assay relative to control; type: functional, cell-based
[2] = target: Metabotropic glutamate receptor 5 (Homo sapiens) (UniProt P41594); assay: Activity at human mGlu5 receptor expressed in HEK293 cells co-expressing Gi/Gq assessed as effect on intracellular calcium level up to 10 uM after 10 mins by Fluo4-AM dye based fluorescence assay; type: functional, cell-based
Chain of Metabotropic glutamate receptor 5 (Homo sapiens) (P41594 21-1212 limits assumed): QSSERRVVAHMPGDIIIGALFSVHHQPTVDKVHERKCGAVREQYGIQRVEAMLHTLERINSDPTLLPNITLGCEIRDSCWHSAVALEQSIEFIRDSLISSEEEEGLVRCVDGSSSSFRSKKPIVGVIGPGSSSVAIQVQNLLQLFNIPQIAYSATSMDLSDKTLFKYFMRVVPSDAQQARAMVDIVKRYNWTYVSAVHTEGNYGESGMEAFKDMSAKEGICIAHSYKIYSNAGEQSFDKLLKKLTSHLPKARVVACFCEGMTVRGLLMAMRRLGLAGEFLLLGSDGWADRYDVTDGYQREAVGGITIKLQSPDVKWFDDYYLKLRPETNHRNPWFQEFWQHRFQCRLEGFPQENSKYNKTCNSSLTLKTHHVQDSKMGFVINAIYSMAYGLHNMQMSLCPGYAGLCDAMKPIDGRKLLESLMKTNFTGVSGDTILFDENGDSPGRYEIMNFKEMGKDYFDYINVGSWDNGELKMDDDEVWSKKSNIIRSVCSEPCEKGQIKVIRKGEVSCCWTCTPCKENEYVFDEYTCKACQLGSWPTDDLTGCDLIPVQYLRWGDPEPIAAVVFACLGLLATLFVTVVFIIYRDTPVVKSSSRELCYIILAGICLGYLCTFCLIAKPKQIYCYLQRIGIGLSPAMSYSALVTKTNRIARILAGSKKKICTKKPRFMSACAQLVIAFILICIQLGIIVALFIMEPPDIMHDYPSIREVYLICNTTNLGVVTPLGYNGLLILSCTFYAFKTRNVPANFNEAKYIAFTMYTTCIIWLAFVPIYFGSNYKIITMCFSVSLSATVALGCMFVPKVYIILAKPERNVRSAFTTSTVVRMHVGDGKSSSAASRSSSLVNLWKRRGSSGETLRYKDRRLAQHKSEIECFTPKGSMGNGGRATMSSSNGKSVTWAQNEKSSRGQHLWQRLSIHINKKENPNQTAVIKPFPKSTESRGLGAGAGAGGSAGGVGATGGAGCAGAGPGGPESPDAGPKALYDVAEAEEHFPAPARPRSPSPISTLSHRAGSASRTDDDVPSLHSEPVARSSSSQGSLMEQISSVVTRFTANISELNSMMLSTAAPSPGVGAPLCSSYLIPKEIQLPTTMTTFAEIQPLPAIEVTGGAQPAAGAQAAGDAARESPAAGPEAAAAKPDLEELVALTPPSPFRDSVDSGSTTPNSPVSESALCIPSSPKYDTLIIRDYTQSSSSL
How it was run: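 HEK-293 cells transiently expressing the human mGluR with a promiscuous or chimeric G protein were serum-starved 3 h and loaded 1.5 h with 1 μM Fluo4-AM. Compound alone was added in assay buffer, and calcium fluorescence (ex 485/em 525) was recorded for 10 min as agonist readout.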

Rattus norvegicus [3] = organism: Rattus norvegicus; assay: Activity at kainate glutamate receptor in rat cerebral cortex at 10 uM
How it was run: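 Inhibition of orthosteric ligand binding to NMDA, AMPA and kainate receptors on rat cerebral cortex membranes, tested up to 10 μM.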

[4] = target: Metabotropic glutamate receptor 8 (Homo sapiens) (UniProt O00222); assay: Agonist activity at human mGlu8 receptor expressed in HEK293 cells co-expressing Gi/Gq assessed as increase in intracellular calcium level at 10 uM after 10 mins by Fluo4-AM dye based fluorescence assay relative to control; type: functional, cell-based
Chain of Metabotropic glutamate receptor 8 (Homo sapiens) (O00222 whole entry): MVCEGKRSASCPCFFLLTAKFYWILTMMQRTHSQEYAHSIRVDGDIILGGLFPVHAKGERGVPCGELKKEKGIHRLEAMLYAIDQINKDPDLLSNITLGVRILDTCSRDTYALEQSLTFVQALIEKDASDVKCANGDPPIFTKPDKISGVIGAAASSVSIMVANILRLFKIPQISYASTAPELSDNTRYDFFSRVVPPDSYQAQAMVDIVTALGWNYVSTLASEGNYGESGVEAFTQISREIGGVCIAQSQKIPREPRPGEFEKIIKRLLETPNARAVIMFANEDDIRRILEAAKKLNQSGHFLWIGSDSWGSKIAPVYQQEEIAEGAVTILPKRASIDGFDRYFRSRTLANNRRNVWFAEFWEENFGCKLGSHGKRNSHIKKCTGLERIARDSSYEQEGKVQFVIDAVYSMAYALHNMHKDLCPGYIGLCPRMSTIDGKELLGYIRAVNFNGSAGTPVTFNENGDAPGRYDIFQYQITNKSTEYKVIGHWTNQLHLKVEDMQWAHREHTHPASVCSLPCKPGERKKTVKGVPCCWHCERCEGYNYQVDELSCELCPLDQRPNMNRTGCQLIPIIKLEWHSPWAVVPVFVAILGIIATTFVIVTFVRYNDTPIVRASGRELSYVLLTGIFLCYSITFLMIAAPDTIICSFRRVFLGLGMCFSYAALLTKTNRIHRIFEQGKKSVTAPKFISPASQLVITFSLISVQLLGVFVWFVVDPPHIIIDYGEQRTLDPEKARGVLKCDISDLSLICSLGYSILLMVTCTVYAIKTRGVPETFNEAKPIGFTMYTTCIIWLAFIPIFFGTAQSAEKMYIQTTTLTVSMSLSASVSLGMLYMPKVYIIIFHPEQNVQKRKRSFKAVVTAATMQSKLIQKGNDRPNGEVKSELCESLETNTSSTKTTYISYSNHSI
How it was run: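 Human mGluR8 in transiently transfected HEK293 cells loaded with Fluo4-AM. Compound alone was added and fluorescence followed for 10 min. Stimulation is expressed relative to the maximal glutamate response.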

[5] = target: D(1A) dopamine receptor (Homo sapiens) (UniProt P21728); assay: Antagonist activity at D1 receptor (unknown origin) at 10 uM
Chain of D(1A) dopamine receptor (Homo sapiens) (P21728 whole entry): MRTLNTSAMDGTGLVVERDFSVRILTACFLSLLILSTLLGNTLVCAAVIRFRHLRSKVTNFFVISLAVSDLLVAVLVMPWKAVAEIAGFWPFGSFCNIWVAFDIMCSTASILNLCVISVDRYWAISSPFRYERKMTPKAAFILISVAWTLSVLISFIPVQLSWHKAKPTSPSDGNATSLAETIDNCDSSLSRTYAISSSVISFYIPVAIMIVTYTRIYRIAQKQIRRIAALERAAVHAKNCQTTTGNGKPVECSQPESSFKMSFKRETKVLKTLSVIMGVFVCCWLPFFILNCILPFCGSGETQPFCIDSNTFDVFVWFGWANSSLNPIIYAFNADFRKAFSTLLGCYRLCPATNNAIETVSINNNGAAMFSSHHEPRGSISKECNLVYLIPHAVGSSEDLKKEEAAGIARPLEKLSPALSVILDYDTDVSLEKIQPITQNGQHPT

[6] = target: D(2) dopamine receptor (Homo sapiens) (UniProt P14416); assay: Agonist activity at D2L receptor (unknown origin) at 10 uM
Chain of D(2) dopamine receptor (Homo sapiens) (P14416 whole entry): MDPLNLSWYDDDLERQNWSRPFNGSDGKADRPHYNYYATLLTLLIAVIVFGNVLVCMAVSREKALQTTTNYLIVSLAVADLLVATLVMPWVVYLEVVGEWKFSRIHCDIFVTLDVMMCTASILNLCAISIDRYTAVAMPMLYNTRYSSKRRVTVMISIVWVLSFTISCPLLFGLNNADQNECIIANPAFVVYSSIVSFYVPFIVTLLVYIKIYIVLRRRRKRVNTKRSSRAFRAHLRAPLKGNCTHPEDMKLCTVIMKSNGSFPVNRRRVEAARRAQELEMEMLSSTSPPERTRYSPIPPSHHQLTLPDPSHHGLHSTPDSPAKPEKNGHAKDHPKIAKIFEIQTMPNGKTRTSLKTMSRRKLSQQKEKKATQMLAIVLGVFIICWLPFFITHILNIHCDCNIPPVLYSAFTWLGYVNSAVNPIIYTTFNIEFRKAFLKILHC

[7] = target: Interleukin-1 receptor-associated kinase 4 (Homo sapiens) (UniProt Q9NWZ3); assay: Inhibition of IRAK4 (unknown origin) at 10 uM
[8] = target: Mitogen-activated protein kinase kinase kinase 7 (Homo sapiens) (UniProt O43318); assay: Inhibition of TAK1 (unknown origin) at 10 uM
Rattus norvegicus [9] = assay: Protection against 6-OHDA induced parkinsonian motor deficit in Sprague-Dawley rat assessed as increase in slow activity at 30 mg/kg, ip after 28 days post surgery; type: functional, organism-based
How it was run: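 Adult male Sprague−Dawley rats with bilateral 6-OHDA striatal lesions given compound 30 mg/kg ip or vehicle at T0; spontaneous locomotor activity (active time, slow activity, rearing) counted in 5-min bins versus pre-surgery vehicle; n = 10.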

[10] = target: Metabotropic glutamate receptor 2 (Homo sapiens) (UniProt Q14416); assay: Activity at human mGlu2 receptor expressed in HEK293 cells co-expressing Gi/Gq assessed as effect on EC20/EC80 glutamate-induced intracellular calcium level up to 10 uM preincubated for 10 mins followed by glutamate addition measured for 3 mins by Fluo4-AM dye based fluorescence assay; type: functional, cell-based
Chain of Metabotropic glutamate receptor 2 (Homo sapiens) (Q14416 19-872 limits assumed): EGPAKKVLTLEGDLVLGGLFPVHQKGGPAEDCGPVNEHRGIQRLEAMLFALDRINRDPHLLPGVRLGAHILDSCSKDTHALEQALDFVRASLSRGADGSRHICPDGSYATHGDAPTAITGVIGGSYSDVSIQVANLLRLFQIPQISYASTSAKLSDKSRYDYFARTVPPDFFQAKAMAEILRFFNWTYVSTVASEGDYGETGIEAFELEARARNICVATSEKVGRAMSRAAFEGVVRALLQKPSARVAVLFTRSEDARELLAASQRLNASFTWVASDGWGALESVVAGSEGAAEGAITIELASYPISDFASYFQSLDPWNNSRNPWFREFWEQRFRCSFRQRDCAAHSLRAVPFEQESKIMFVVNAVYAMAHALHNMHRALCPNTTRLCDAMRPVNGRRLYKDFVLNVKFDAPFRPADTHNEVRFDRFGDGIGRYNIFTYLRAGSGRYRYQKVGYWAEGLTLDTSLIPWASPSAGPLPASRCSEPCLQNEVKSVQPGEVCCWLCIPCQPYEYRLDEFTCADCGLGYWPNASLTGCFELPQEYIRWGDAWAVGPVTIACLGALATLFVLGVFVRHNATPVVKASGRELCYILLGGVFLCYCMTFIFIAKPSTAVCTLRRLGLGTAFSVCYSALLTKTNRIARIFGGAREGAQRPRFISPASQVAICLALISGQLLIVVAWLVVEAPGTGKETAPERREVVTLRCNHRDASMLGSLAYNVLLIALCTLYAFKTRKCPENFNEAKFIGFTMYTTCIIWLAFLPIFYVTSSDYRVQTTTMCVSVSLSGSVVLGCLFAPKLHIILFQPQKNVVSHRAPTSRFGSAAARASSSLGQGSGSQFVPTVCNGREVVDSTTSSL
How it was run: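 HEK-293 cells were electroporated with the human mGluR plus a promiscuous or chimeric G protein and cultured 24 h, then serum-starved 3 h. Cells were loaded 1.5 h with 1 μM Fluo4-AM in HBSS/HEPES buffer with probenecid and 0.1% BSA. Compound was added for 10 min, then glutamate at EC20 (PAM) or EC80 (NAM), and fluorescence (ex 485/em 525) was read for 3 min.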

[11] = target: Metabotropic glutamate receptor 4 (Homo sapiens, UniProt Q14833); assay: Positive allosteric modulation of recombinant human mGlu4 receptor expressed in HEK293 cells co-expressing Gi/Gq assessed as increase in glutamate-induced calcium flux preincubated for 10 mins followed by glutamate addition measured for 3 mins by Fluo4-AM dye based fluorescence assay; type: functional, cell-based; conditions: read-out: EC50
Chain of Metabotropic glutamate receptor 4 (Q14833 whole entry): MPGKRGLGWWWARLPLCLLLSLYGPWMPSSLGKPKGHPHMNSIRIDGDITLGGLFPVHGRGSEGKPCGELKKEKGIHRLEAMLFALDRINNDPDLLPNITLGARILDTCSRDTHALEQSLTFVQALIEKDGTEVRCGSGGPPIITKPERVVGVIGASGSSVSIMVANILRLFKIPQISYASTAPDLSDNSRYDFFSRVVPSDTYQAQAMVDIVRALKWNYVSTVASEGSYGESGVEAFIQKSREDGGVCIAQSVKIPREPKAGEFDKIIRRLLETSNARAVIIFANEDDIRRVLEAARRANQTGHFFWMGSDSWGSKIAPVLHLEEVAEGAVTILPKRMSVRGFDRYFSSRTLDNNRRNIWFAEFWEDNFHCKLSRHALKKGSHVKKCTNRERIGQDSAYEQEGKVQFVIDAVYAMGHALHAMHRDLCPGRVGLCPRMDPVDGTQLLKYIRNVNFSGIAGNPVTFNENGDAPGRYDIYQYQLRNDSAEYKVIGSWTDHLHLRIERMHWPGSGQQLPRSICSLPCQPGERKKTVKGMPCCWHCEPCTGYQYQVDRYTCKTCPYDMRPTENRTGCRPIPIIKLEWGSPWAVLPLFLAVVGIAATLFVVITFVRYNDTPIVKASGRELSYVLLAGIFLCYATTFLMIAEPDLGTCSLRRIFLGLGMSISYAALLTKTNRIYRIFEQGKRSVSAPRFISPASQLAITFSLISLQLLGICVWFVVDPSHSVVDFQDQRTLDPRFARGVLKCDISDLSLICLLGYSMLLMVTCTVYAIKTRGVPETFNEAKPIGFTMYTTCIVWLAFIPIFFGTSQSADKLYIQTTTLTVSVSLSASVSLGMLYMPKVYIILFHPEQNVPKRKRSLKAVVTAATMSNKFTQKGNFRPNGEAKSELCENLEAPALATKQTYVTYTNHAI

[12] = Activity at COMT (unknown origin) up to 10 uM; type: ADME; conditions: human
[13] = target: Amine oxidase [flavin-containing] A (Homo sapiens, UniProt P21397); assay: Activity at MAO-A (unknown origin) up to 10 uM; type: ADME
[14] = Cmax in C57BL/6 mouse plasma at 10 mg/kg, po administered as single dose by LC-MS/MS analysis; type: ADME, organism-based; set-up: dose 10 mg/kg, route oral
How it was run: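 Mice given 10 mg/kg orally. Plasma Cmax was determined and brain concentration measured at 30 min postdose. Values are the mean (±SEM) of 2 mice.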

[15] = Drug uptake in Sprague-Dawley rat brain at 10 mg/kg, po after 30 mins post dose administered as single dose by LC-MS/MS analysis; type: ADME, organism-based; conditions: read-out: Drug uptake
How it was run: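 Rats given a single oral dose of 10 mg/kg. The first plasma sample was taken at 15 min, and sampling continued to 24 h postdose. Brain was sampled at 30 min. Values are the mean (±SEM) of 3 rats.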

[16] = Ratio of drug level in Sprague-Dawley rat brain to plasma at 30 mg/kg, ip after 30 mins post dose administered as single dose by LC-MS/MS analysis; type: ADME, organism-based; conditions: read-out: BPR
How it was run: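 Single dose ip (10 or 30 mg/kg, rat) or oral (10 mg/kg, rat or mouse); plasma Cmax, Tmax, half-life, AUC0−inf derived; brain concentration and brain/plasma ratio at 30 min postdose. Mean of 3 rats or 2 mice.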

[17] = Ratio of drug uptake in Sprague-Dawley rat brain at 10 mg/kg, po to EC50 for rat mGlu4 receptor expressed in HEK293 cells
How it was run: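 Rats received a single ip or oral dose. Brain concentration was measured 30 min postdose, mean of 3 rats, and divided by the EC50 measured in cell lines overexpressing rat mGluR4.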

Mus musculus = assay: Anti-parkinson's activity in C57BL/6 mouse assessed as brain concentration required for reversal of haloperidol-induced catalepsy at 30 mg/kg, ip after 40 mins; type: functional
[18] = Plasma concentration in Sprague-Dawley rat at 30 mg/kg, ip after 60 mins; type: ADME, organism-based
How it was run: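 Rats dosed 30 mg/kg ip; plasma sampled over time, brain measured at 30 and 60 min; brain/plasma ratio averaged over 30 and 60 min.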

[19] = Drug uptake in Sprague-Dawley rat brain at 30 mg/kg, ip after 120 mins; type: ADME, organism-based; conditions: read-out: Drug uptake
Brain [20] = assay: Fraction unbound in Sprague-Dawley rat brain at 30 mg/kg, ip after 60 mins; type: ADME, organism-based; conditions: in vivo, 1 h
Brain [21] = assay: Fraction unbound in Sprague-Dawley rat brain at 30 mg/kg, ip after 240 mins; type: ADME, organism-based; conditions: in vivo, 4 h
[22] = Ratio of fraction unbound in Sprague-Dawley rat brain at 30 mg/kg, ip after 120 mins to EC50 for rat mGlu4 receptor expressed in HEK293 cells
[23] = Ratio of fraction unbound in Sprague-Dawley rat brain at 30 mg/kg, ip after 240 mins to EC50 for rat mGlu4 receptor expressed in HEK293 cells
Rattus norvegicus [24] = assay: Toxicity in 6-OHDA induced parkinsonian motor deficit Sprague-Dawley rat model assessed as induction of overacting rearing behavior up to 30 mg/kg, ip; type: organism-based; conditions: in vivo
Rattus norvegicus [25] = assay: Toxicity in 6-OHDA induced parkinsonian motor deficit Sprague-Dawley rat model assessed as induction of dyskinesia at 30 mg/kg, ip; type: organism-based; conditions: in vivo

- Emax [1]: 75%
- Activity [2]: inactive
- Activity (Rattus norvegicus [3]): inactive
- Activity [4]: 23%
- Activity [5]: inactive
- Activity [6]: inactive
- inhibition [7]: inactive
- inhibition [8]: inactive
- Activity [10]: inactive
Compound: O/N=c1\cc(-c2cc3cccn3cn2)oc2ccc(OCCN3CCOCC3)cc12 [listing 1 of 2 here]
- Activity (Rattus norvegicus [9]): Active

- pEC50 [11]: 7.34
- Activity [12]: Not Active
- Activity [13]: Not Active
- Cmax [14]: 229 ng/mL
- concentration at 0.5 h [15]: 454 ng/g
- Kp at 0.5 h [16]: 3.1
- concentration at 1 h [18]: 3560 ng/mL
- concentration at 2 h [19]: 1740 ng/g
- Drug uptake(free) (Brain [20]): 91 ng/g
- Drug uptake(free) (Brain [21]): 2 ng/g
Compound: O/N=c1\cc(-c2cc3cccn3cn2)oc2ccc(OCCN3CCOCC3)cc12 [listing 2 of 2 here]
- Ratio [17]: 0.3
- fEC50 (Mus musculus): 5 nM
- Ratio [22]: 1.1
- Ratio [23]: 0.2
- Activity (Rattus norvegicus [24]): Non-Toxic
- Activity (Rattus norvegicus [25]): Non-Toxic

From ChEMBL document CHEMBL4017520, “Discovery, Structure-Activity Relationship, and Antiparkinsonian Effect of a Potent and Brain-Penetrant Chemical Series of Positive Allosteric Modulators of Metabotropic Glutamate Receptor 4” (J Med Chem, 2017)
